Assay results: ChEMBL document CHEMBL4513216, “Probing the Open Global Health Chemical Diversity Library for Multistage-Active Starting Points for Next-Generation Antimalarials” (ACS Infect Dis, 2020)

Experiment: Toxicity liver stage against HepG2, at 10uM
Format: cell-based
Design: test concentration 10 uM, cell line HepG2-A16-CD81EGFP
Conditions: human, HepG2-A16-CD81EGFP cells; read-out: INHIBITION
Outline: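 Uninfected HepG2-A16-CD81EGFP cells, 3 × 10^3 per well, 1536-well, plated on prespotted compound at 10 μM final, parasite-free screening media added to match infected plates; puromycin 10 μM positive, DMSO 0.5% negative; run in parallel with 48 h PbLuc assay at 37 °C, 5% CO2; viability by CellTiter-Glo luminescence, normalized to controls.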

Structure (SMILES)	cytotoxicity at 10 µM [%]
Nc1ccnc(N2CCC(Cc3ccccc3Cl)(C(=O)O)CC2)n1	2.8
Cn1cc(C2CCCN2C(=O)c2cn(-c3ccccc3)nn2)cn1 (configuration not stated)	-24
COCC(=O)N(Cc1cccnc1)CC1CCCN(C2CCCCC2)C1 (configuration not stated)	1.72
NS(=O)(=O)CCNC(=O)c1ccc(-c2ccc(F)cc2)cc1F	-3.62
COC(=O)c1sc2cccc(F)c2c1CNC(=O)C1CC1	-11.4
Cc1c(Cl)c(C(=O)NC(C)CN2CCOCC2)nn1C (configuration not stated)	-1.77
O=C(c1sccc1-n1cnnn1)N1CCC(Cc2ccccc2)CC1	9.49
CCc1ccc(CNC(=O)Nc2cc(C)on2)s1	-11.6
CCN1CCN(S(=O)(=O)c2cn(C(C)C)cn2)c2ccccc21	-4.3
CC(CC#N)N1CCN(C(=O)OC(C)(C)C)CC1 (configuration not stated)	-2.72
O=C(NCc1cncc2c1CCN(Cc1cccc(F)c1)C2)C1CC1	-8.16
CNc1ccnc(N2C[C@@H](C)[C@](O)(C3CCC3)C2)n1	-10.1
Cc1nnc(C2CCN(C(=O)c3ccc4[nH]ccc4c3)CC2)s1	15
COc1ccccc1C1(CNCc2ccc([S+](C)[O-])cc2)CC1 (configuration not stated)	7.56
COc1ccccc1[C@@H]1CN(C(=O)c2csc(C)n2)C[C@H]1C(=O)O	4.98
Cn1cc(CN2CCCC23CCN(C(=O)c2cccn2C)CC3)cn1	2.88
CN(C)[C@H]1CCN(c2nc(C(C)(C)C)nc3c2cnn3C)C1	-6.12
CCCN1CCC(NCc2ccncc2)CC1	-6.79
CCN(CCCNC(=O)Nc1ccccc1C(C)C)S(C)(=O)=O	-0.132
CN1CCN(Cc2ccccc2CNC(=O)c2cc(Cl)ccc2F)CC1	9.61
Cc1ccc(OCCCNC(=O)Cc2nc3ncccn3n2)cc1	-1.08
FC(F)(F)c1n[nH]c2c1CN(CCc1ccccn1)CC2	3.76
O=C(CC1CCCCC1)N1CCC(O)(C(F)(F)F)C1 (configuration not stated)	-6.58
c1cc(-c2nnc([C@H]3CCN(C4CCCCC4)C3)o2)ccn1	-102

Structure (SMILES)	cytotoxicity at 10 µM [%]
CC(C)c1nnc2n1CCN(c1nn3cc(C(C)(C)C)nc3s1)C2	7.44
Cc1nc(C)n(CC2CCCN2Cc2cn3cc(Cl)ccc3n2)n1 (configuration not stated)	-16.7
Cc1ccccc1C(=O)NCC(=O)NCc1ccccn1	-11.9
COC(=O)N1CCCN(C(=O)NC2CCc3ccccc3C2)CC1 (configuration not stated)	-1.14
Cc1noc(-c2ccc(N(C)Cc3ccncn3)nc2)n1	1.11
CC(c1cccc(Cl)c1)N(C)CCS(=O)(=O)CCC(N)=O (configuration not stated)	-45.8
O=C1CCNc2ccc(F)cc2CN1Cc1ccccc1	-3.03
Cc1ccccc1CNCC(O)c1ccc(OC(C)C)cc1 (configuration not stated)	-6.17
CN(CCc1ccncc1)C1CCCN(Cc2noc(C3CC3)n2)C1 (configuration not stated)	8.66
CSc1ccc(C(=O)N2CCCC(Nc3ccc(F)cc3)C2)cc1 (configuration not stated)	-11.4
Cn1cc(-c2ncnc3c2CCN(C(=O)c2cscn2)CC3)cn1	1.15
Cc1csc2c(=O)n(CCN3CCNCC3)cnc12	-3.5
Cc1[nH]c2ccc(CNc3cc(C#N)ccn3)cc2c1C	-8.4
CCCOCCn1ncc(N2CCCC2)cc1=O	-10.7
CCOC(C)c1noc(CN(C)C(=O)c2ccncc2)n1 (configuration not stated)	14.5
Cc1ncnc2c1CCN(C(=O)Cc1ccccn1)CC2	8.12
COC(=O)c1cc(NC(=O)NCC2CCS(=O)(=O)C2)ccc1Cl (configuration not stated)	2.57
CC(=O)NCc1ccc(C(=O)N2CCCc3c(F)ccc(C)c32)cc1	-3.26
Cc1noc(C)c1C(=O)NCC(c1ccc(F)cc1)N(C)C (configuration not stated)	-0.0707
Cc1nccn1CC1CCN(C(=O)c2ccccc2)CC1	-4.17
Cc1noc(C)c1CN1CCOC2(CCCN(c3nccs3)C2)C1 (configuration not stated)	2.39
CC(=O)N1CCC(Cc2nccnc2-c2ccnn2C)CC1	-7.3
COc1cccc(S(=O)(=O)N2CCOC(C)(C(N)=O)C2)c1 (configuration not stated)	3.08
